≈ marks a conversion by molar mass, not a printed value.
Experiments:
[1] = tested on: Candida albicans (ATCC 24433); test: Broth microdilution MIC90; format: cell-based; conditions: ATCC24433, read-out: MIC90 Ca
[2] = MTT cytotoxicity assay; format: cell-based; conditions: human
Method in brief: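 Human CCD 841 CoN colon epithelial cells were grown in RPMI-1640 with 10% FBS, 1% penicillin/streptomycin, 1% L-glutamine and amphotericin B at 37 °C under 5% CO2. They were seeded at 5x10^3 cells/well, then treated 24 h later with test compound at 1.95–1000 µg/ml for 24 h. MTT solution (5 mg/mL) was added for 3 h at 37 °C, formazan dissolved in DMSO, and absorbance read at 540 nm. IC50 was obtained by regression of proliferation against concentration.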

MIC90 [1] | Structure (SMILES) | IC50 at 24 h [2]
7.8 µg/mL (≈ 14.7 µM) | CC(=O)N1CCN(c2ccc(OCC3COC(Cn4ccnc4)(c4ccc(Cl)cc4Cl)O3)cc2)CC1 (centres unmarked) [Ketoconazole] | 
 | O=C(N/N=C/c1ccc([N+](=O)[O-])o1)c1ccc(O)cc1 [Nifuroxazide] | 122 µg/mL (≈ 443 µM)

— paper PMC5543573 (Current Pharmaceutical Design, 2017)
